Activity calls are given as the source filed them.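 Rule for the calls, unless noted: active = Her2 level under about 52% in both replicate screens, with viability over 70% of control (limit read from the data); inconclusive = Her2 under the limit in one screen only, or viability under 70%; inactive = Her2 level above the set limit.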
Columns and labels:
[1] = Her2 expression decrease, cell viability multiplex – SKBR3 breast tumor cells, AlphaScreen, ATP viability, primary screen (AID 461); conditions: SKBR3 Her2 protein level, 18-24 h, measured here: SKBR3 viability, ATP luminescence, at 10 µM;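 for Her2 level: lower value means less Her2 protein in the cells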;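 for viability: percent of carrier control wells set as 100% viability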
[2] = biological target: Receptor tyrosine-protein kinase erbB-2 (Homo sapiens) (UniProt P04626); assay: as above; conditions: 18-24 h, at 10 µM, stronger effect = lower value
Sequence of Receptor tyrosine-protein kinase erbB-2 (Homo sapiens) (P04626 whole entry, looked up): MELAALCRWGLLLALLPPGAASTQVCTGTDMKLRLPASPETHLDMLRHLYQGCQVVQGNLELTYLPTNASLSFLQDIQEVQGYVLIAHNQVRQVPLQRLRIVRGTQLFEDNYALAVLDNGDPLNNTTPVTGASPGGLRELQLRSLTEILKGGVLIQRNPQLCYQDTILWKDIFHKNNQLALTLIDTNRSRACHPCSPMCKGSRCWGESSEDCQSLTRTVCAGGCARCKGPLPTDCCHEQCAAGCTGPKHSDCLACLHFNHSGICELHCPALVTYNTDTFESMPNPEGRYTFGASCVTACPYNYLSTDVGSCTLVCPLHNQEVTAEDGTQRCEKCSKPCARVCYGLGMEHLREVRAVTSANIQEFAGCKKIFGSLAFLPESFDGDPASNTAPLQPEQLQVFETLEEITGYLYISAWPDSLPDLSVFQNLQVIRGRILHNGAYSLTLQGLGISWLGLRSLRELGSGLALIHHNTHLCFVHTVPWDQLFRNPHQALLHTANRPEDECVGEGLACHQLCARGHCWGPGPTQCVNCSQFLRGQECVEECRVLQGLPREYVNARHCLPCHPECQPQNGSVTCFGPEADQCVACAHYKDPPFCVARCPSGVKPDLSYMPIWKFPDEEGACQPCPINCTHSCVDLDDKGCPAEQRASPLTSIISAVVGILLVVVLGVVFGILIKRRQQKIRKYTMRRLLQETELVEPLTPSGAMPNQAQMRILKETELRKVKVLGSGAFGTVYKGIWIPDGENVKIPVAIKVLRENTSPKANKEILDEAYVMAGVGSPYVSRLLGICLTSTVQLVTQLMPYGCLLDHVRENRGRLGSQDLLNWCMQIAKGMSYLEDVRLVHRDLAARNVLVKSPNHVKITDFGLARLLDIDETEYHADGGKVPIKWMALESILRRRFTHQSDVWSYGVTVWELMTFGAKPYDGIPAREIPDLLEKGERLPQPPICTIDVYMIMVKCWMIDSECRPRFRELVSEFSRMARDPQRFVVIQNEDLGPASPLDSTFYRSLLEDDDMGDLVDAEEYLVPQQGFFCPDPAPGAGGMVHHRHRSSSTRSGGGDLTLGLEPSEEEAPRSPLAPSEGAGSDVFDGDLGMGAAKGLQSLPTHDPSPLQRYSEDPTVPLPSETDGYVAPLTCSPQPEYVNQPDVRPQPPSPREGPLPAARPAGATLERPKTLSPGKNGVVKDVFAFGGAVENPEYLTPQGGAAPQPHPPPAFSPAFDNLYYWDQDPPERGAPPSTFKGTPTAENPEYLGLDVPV

[3] = reduced viability of SK-BR-3 breast cancer cells – cell-based, 24 h, human, pilot screen (AID 572;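 active = viability at or below 10% of carrier control in both of two separate runs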;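 note: compound exposure lasted between 18 and 24 h rather than exactly 24 h; 100% = carrier-treated control wells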); conditions: SK-BR-3 viability, CellTiter-Glo luminescence, at 10 µM, stronger effect = lower value
[4] = HUVEC growth inhibition – cell-based, human, primary screen (AID 575;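 active = viability at or below 30% in both replicate assays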;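 note: 100% = median of untreated cell wells with 0.1% DMSO on each plate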); conditions: HUVEC proliferation, CellTiter-Glo luminescence, 72 h; at 10 µM; stronger effect = lower value
Outline: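 Material: primary human umbilical vein endothelial cells / Schedule: 72 h exposure, 37 °C, 5% CO2, 30 min RT equilibration / Signal: ATP-based CellTiter-Glo luminescent read / Read-out basis: percent of median DMSO-control luminescence / Control set: 32 DMSO-only cell-control wells (high), 32 MePR drug-control wells (low) per plate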

[5] = H69AR cell proliferation blockers – human, duplicate replicates, primary screen (AID 580;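 active = viability at or under a set limit in both replicates, limit being median viability minus 3 SD, cut at about 48% in these data, passing the limit was not always enough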;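 note: 100% = mean luminescence of untreated wells and 0% = no signal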); conditions: H69AR lung tumor cells viability, ATP luminescence, 72 h; at 10 µM; stronger effect = lower value
[6] = MRP1 drug-resistance reversers in H69AR cells – cell-based, doxorubicin co-treatment, pilot screen (AID 601;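 active = viability loss from added drug above about 55%, and viability with drug at most 40%, in both replicates, limit read from the data, passing the limit was not always enough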); conditions: CellTiter-Glo, 72 h, at 10 µM; for differential viability (reversal): stronger effect = higher value
[7] = yeast transport mutant growth inhibition pilot in 384-well plates, post-Golgi transport modulator project (AID 636; in the data active = inhibition above about 31%); conditions: absorbance 615 nm, about 18 h, stronger effect = higher value
[8] = growth suppression of yeast trafficking mutant, preliminary HTS, modulators of trafficking downstream of Golgi apparatus project, 1536-format plate, OD 615 nm (AID 637; in the data active = inhibition above about 30%); conditions: yeast transport mutant growth, absorbance 615 nm, 18 h; stronger effect = higher value
[9] = H69AR cells + 2 uM doxorubicin, measured here: viability with 2 uM doxorubicin, stronger effect = lower value
[10] = H69AR cells, compound alone cytotoxicity

**Q.** Which results are given for `CN(CC(O)COCc1cccs1)C1CCCCC1` (stereo not given)?
**A.** viability [1]: 93.5%; Her2 level [2]: 90% (inactive); viability [3]: 93.5% (inactive); viability [4]: 93.2% (inactive); viability [5]: 106% (inactive); differential viability (reversal) ([6]; H69AR cells + 2 uM doxorubicin): 10.9% (inactive); viability [6, 9]: 95.4%; viability [6, 10]: 106%; inhibition [7]: -3.47% (inactive); inhibition [8]: 5.57% (inactive)

**Q.** For `CN1CCN(c2nc3c(c(=O)[nH]c(=O)n3C)n2CCOc2ccccc2)CC1`, which viability [1] is on record?
**A.** 75.5%

**Q.** What about the Her2 level [2] of the same compound?
**A.** 85.5% (inactive)

**Q.** What about the viability [3] of the same compound?
**A.** 75.5% (inactive)

**Q.** And the viability [4]?
**A.** 80.1% (inactive)

**Q.** And the viability [5]?
**A.** 92.2% (inactive)

**Q.** And the differential viability (reversal) ([6]; H69AR cells + 2 uM doxorubicin)?
**A.** 0.615% (inactive)

**Q.** What about the viability [6, 9] of the same compound?
**A.** 91.5%

**Q.** And the viability [6, 10]?
**A.** 92.2%

**Q.** What about the inhibition [7] of the same compound?
**A.** -6.49% (inactive)

**Q.** And the inhibition [8]?
**A.** 2.62% (inactive)

**Q.** Which viability [1] does the source give for `O=C(O)CSc1ccc2ccccc2n1` here?
**A.** 95.5%

**Q.** What about the Her2 level [2] of the same compound?
**A.** 81% (inactive)

**Q.** And the viability [3]?
**A.** 95.5% (inactive)

**Q.** What about the viability [4] of the same compound?
**A.** 106% (inactive)

**Q.** And the viability [5]?
**A.** 90% (inactive)

**Q.** And the differential viability (reversal) ([6]; H69AR cells + 2 uM doxorubicin)?
**A.** 9.33% (inactive)

**Q.** And the viability [6, 9]?
**A.** 80.7%

**Q.** What about the viability [6, 10] of the same compound?
**A.** 90%

**Q.** What about the inhibition [7] of the same compound?
**A.** -7.47% (inactive)

**Q.** What about the inhibition [8] of the same compound?
**A.** 5.48% (inactive)

**Q.** For `Cc1cc(N2CCN(C)CC2)nc(N2CCOCC2)n1`, which viability [1] is on record?
**A.** 105%

**Q.** And the Her2 level [2]?
**A.** 89.5% (inactive)

**Q.** What about the viability [3] of the same compound?
**A.** 105% (inactive)

**Q.** And the viability [4]?
**A.** 97.7% (inactive)

**Q.** What about the viability [5] of the same compound?
**A.** 92.2% (inactive)

**Q.** What about the differential viability (reversal) ([6]; H69AR cells + 2 uM doxorubicin) of the same compound?
**A.** 4.88% (inactive)

**Q.** What about the viability [6, 9] of the same compound?
**A.** 87.4%

**Q.** What about the viability [6, 10] of the same compound?
**A.** 92.2%

**Q.** And the inhibition [7]?
**A.** -3.82% (inactive)

**Q.** What about the inhibition [8] of the same compound?
**A.** -8.17% (inactive)

**Q.** What does the source list for `O=C(O)c1cccc(NC(=O)C2C3C=CC(C3)C2C(=O)OCC(F)(F)C(F)F)c1` (stereo not given)?
**A.** viability [1]: 102%; Her2 level [2]: 91.5% (inactive); viability [3]: 102% (inactive); viability [4]: 94% (inactive); viability [5]: 89% (inactive); differential viability (reversal) ([6]; H69AR cells + 2 uM doxorubicin): 0.695% (inactive); viability [6, 9]: 88.3%; viability [6, 10]: 89%; inhibition [7]: -5.79% (inactive); inhibition [8]: -1.33% (inactive)

**Q.** Which results are given for `O=C1NC(=O)C2(CCC(C(=O)O)C2)N1` (stereo not given)?
**A.** viability [1]: 93.5%; Her2 level [2]: 84% (inactive); viability [3]: 93.5% (inactive); viability [4]: 96.4% (inactive); viability [5]: 94.2% (inactive); differential viability (reversal) ([6]; H69AR cells + 2 uM doxorubicin): -0.33% (inactive); viability [6, 9]: 94.5%; viability [6, 10]: 94.2%; inhibition [7]: -5.73% (inactive); inhibition [8]: 2.46% (inactive)

**Q.** With `COC(=O)c1ccc(C(=O)OC)c(NC(=O)Nc2ccc3c(c2)OCO3)c1` as the compound, how does the viability [1] read?
**A.** 86.5%

**Q.** What about the Her2 level [2] of the same compound?
**A.** 106% (inactive)

**Q.** And the viability [3]?
**A.** 86.5% (inactive)

**Q.** And the viability [4]?
**A.** 89.1% (inactive)

**Q.** What about the viability [5] of the same compound?
**A.** 92.7% (inactive)

**Q.** What about the differential viability (reversal) ([6]; H69AR cells + 2 uM doxorubicin) of the same compound?
**A.** -2.65% (inactive)

**Q.** What about the viability [6, 9] of the same compound?
**A.** 95.4%

**Q.** What about the viability [6, 10] of the same compound?
**A.** 92.7%

**Q.** And the inhibition [7]?
**A.** -0.78% (inactive)

**Q.** And the inhibition [8]?
**A.** -9.67% (inactive)
